Bioassay records (PubChem)
14-3-3 Bad PPI – disrupts binding of bovine 14-3-3 zeta to phospho-Bad peptide; P63103; TR-FRET 14-3-3zeta/Dy647-pBad peptide displacement, 1 h; inhibition, % at 21.7 µM; 220,000 tested, 0.71% active; AID 781;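 active = inhibition above about 70%, limit read from the data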;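 also: 0% = full 14-3-3 plus peptide FRET controls and 100% = background without 14-3-3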
Target sequence (P63103 whole entry, looked up): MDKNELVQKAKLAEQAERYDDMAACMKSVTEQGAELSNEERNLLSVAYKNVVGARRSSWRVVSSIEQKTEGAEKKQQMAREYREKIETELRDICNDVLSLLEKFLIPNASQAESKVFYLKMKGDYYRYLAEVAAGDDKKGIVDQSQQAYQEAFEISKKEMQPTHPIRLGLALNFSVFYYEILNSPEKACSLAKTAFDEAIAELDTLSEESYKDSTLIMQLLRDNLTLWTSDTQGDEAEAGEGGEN
KCC2 mod – modulates chloride dependent transport by human KCC2; 190,000 tested, 2.2% active; AID 1456; Q9H2X9; B-score of Tl+ flux slope (higher = more flux/activation; lower = inhibition) at 10 µM; KCC2 cells, thallium flux FluoZin-2 fluorescence;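 active = thallium flux slope and its plate-corrected score both differing from the plate sample mean at a set confidence after two filtering rounds, in either direction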;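 also: slope of fluorescence scaled to starting intensity during 10 to 20 s after thallium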
RBBP9 inh – blocks human serine hydrolase RBBP9 | recombinant RBBP9, FP-Rh probe fluorescence polarization | inhibition, % at 7.94 µM | AID 1515 | O75884 | 220,000 tested, 0.2% active;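 active = inhibition above the campaign mean of all tested compounds plus 3 SD, cut at about 14% in these data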;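 also: plate controls were DMSO wells with RBBP9 for no effect and wells lacking RBBP9 protein for full effect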
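Test system: recombinant human RBBP9; Timing: 30 min then 45 min, 25 °C; Detection: fluorescence polarization; Control set: RBBP9 with DMSO as uninhibited control, no-protein wells as full inhibition; Compound dosing: one concentration, 7.94 µM nominal, 0.794% DMSO; Probe or stimulus: FP-Rh activity-based probe, 375 nM before mixing.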
WT yeast gro inh – growth inhibition of WT yeast, mitochondrial fusion screen. mitochondrial fusion phenotypic screen, WT strain. 190,000 tested, 2.1% active. inhibition, % at 10 µM; in the data active = inhibition above about 58%; tested in S. cerevisiae
p47phox inh – inhibitors of human p47phox binding; 220,000 tested, 0.53% active; P14598; p47phox/p22phox peptide binding, fluorescence polarization, 2 h; inhibition, % at 24.7 µM;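 active = inhibition above about 30%, limit read from the data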;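 also: 0% = p47phox with labelled peptide and 100% = labelled peptide alone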
ROMK mod – modulates human ROMK potassium channel activity; P48048; Tet-inducible ROMK, thallium flux fluorescence; actives lie on both sides; B-score at 10 µM; 130,000 tested, 2% active; AID 1918;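 active = signal ratio slope over the read window, or its plate-corrected B-score, at least 3 SD from the plate mean, either direction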;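 also: B-score of the F/F0 ratio slope over 7 to 12 s after thallium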
Target sequence (P48048 whole entry, looked up): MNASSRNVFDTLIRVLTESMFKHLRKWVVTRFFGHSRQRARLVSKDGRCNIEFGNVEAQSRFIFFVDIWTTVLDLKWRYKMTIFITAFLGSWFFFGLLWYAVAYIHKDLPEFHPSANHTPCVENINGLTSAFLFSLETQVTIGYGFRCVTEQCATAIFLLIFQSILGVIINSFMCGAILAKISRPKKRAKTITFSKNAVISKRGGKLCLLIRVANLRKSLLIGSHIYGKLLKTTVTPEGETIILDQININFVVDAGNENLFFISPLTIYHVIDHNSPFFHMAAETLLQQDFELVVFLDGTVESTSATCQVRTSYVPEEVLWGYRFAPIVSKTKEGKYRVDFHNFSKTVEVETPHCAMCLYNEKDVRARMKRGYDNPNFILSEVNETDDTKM
RBBP9 inh conf – human RBBP9 inhibition, confirmation; 410 tested, 36% active; shares compounds with RBBP9 inh; AID 1537; inhibition, % at 7.94 µM; recombinant RBBP9, FP-Rh probe fluorescence polarization;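 active = inhibition above the hit cutoff derived for the primary screen, cut at about 15% in these data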;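 also: 0% = RBBP9 with DMSO and 100% = wells lacking RBBP9 protein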
ROMK hit retest – confirmation of human ROMK potassium channel modulators | shares compounds with ROMK mod | ROMK thallium flux, fluorescence ratio; stronger effect = lower value | 3,000 tested, 54% active | normalized thallium flux (F/F0 slope) at 10 µM;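 active = Flux at 10 µM at least 3 SD below or above vehicle control mean in one or both replicates; inconclusive = no clear call, values can overlap the other calls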
The depositor's hits bear a star; i = inactive; ? = inconclusive; . = not tested or not shown. Hits are enriched below; roughly 5.8% of the tested compounds scored in any of these assays.

SMILES | 14-3-3 Bad PPI | KCC2 mod | RBBP9 inh | WT yeast gro inh | p47phox inh | ROMK mod | ROMK hit retest | others
COc1ccc(-n2c(=O)[nH]c3ccccc3c2=O)c(OC)c1 | 22 | 0.16 | -7 | -11 | 3 | 0.15 | .
Fc1ccccc1CCNCc1cccc2ccccc12 | -18 | 0.8 | 0 | 12 | -12 | -3.6* | 0.057*
O=C1C2CCCN2C(c2cccnc2)N1c1ccc(Cl)cc1 (stereo not given) | 7 | 0.18 | -6 | -2 | -1 | . | .
C1CCC2S[C@H]3CCCCC3NC2C1 (stereo not given in full) | 1 | 0.13 | -5 | . | -19 | -0.28 | .
CN1C(=O)C(=Cc2ccccc2OCc2ccc(Cl)cc2)C(=O)N(C)C1=O | -12 | -0.81 | -8 | 9 | -8 | . | .
CN1CCN2c3ccc(N)cc3CC3(C(=O)NC(=O)NC3=O)C2C1 (stereo not given) | 96* | 0.08 | 21* | . | 29 | -1.1 | . | RBBP9 inh conf=65*
CCOC(=O)[C@]1(C#N)[C@@H]2C=CC(C(C)=O)=CN2[C@@H](C(N)=O)[C@@H]1c1ccsc1 | 1 | 0.5 | 2 | -7 | -21 | -3.6* | 0.049*
CN1C(=O)C(=Cc2ccc(Sc3ccccc3)o2)C(=O)N(C)C1=O | -9 | -2.5 | -4 | 2 | -69 | -5.6* | 0.056*
O=C1N(c2ccccc2)C(c2cccnc2)N2CCCN12 (stereo not given) | 2 | 0.21 | 1 | 2 | 5 | 2.5* | 0.087
O=C(c1ccc2c(c1)ncn2C1CCCCC1)N1CCC2(CC1)OCCO2 | 0 | . | -3 | 14 | -4 | 2.4* | 0.088
Cc1ccc2c(c1)N(N=O)CCC2 | -11 | 1.2 | -2 | -15 | -10 | -0.0029 | .
CCN(CC)c1ccc(N=Cc2c(O)n(CCc3ccc(OC)c(OC)c3)c(=O)[nH]c2=O)cc1 | 10 | -0.35 | -6 | 34 | -17 | . | .
COC(=O)C1C=C2c3cccc4[nH]cc(c34)CC2N(C)C1 (stereo not given) | 7 | 0.2 | 21* | . | -1 | . | 0.054*
CC(C)n1c(O)c(C=NCc2cccnc2)c(=O)[nH]c1=S | 2 | -0.79 | -5 | . | 1 | . | .
NP(=O)(Oc1ccc(Cl)cc1)Oc1ccc(Cl)cc1 | -9 | -1.8 | -6 | -11 | -6 | -1.1 | .
O=C(/C=C/c1c[nH]c2ccccc12)c1c(O)n(CCc2ccccc2)c(=O)[nH]c1=O | 3 | i | -2 | . | -256 | . | 0.04*
CCCCC(=O)N/N=C/c1c(O)n(CC)c(=S)[nH]c1=O | 3 | -0.7 | 1 | -2 | -41 | 1.9* | 0.077
Cc1cc(S(=O)(=O)NCC(C)C)ccc1OCC(=O)N1CCN(Cc2ccccc2)CC1 | -4 | . | -4 | -3 | -7 | . | .
O=C(COc1ccc(Cl)cc1)N1CCN(Cc2ccc([N+](=O)[O-])cc2)CC1 | 37 | -1.9 | -8 | 31 | -5 | -6.5* | 0.049*
Cc1cccc(-n2c(C)nc3ccccc3c2=O)n1 | 3 | 0.49 | -11 | -19 | -20 | 0.26 | .
COc1cc2c(cc1OC)C(C(=O)N(C)C1CCCCC1)C1CCCCN1C2=O (stereo not given) | -17 | 0.98 | -6 | 7 | -12 | . | .
CN1CCC(C)(O)C2CCCCC21 (stereo not given) | -3 | 0.77 | 2 | 2 | 1 | -11* | 0.082
Cc1cc([N+](=O)[O-])c(Cl)cc1NC(=O)C(C)C | -6 | 0.73 | -6 | -6 | 7 | -0.33 | .
CCN1C(=O)C(=Cc2ccc(N3CCOCC3)o2)C(=O)N(CC)C1=S | 5 | -2 | -10 | . | -231 | . | 0.054*
CC12CC[C@H]3[C@@H](CCC4(O)C[C@H](O)CCC34/C=N/NC(=O)Cc3ccccc3)C1(O)CCC2C1=CC(=O)OC1 (stereo not given in full) | -3 | 0.97 | 5 | . | 1 | . | 0.085
SMILES | 14-3-3 Bad PPI | KCC2 mod | RBBP9 inh | WT yeast gro inh | p47phox inh | ROMK mod | ROMK hit retest | others
CN1CCN(c2nc(N)c(Br)c(Cl)n2)CC1 | -6 | 0.13 | -3 | . | -10 | . | .
CCOP(=S)(NN(Cc1ccccc1)C(=O)c1ccccc1)OCC | -13 | -0.37 | -1 | -16 | -4 | -0.63 | .
CNC(=O)Nc1ccc(C(=O)N/N=C\C23CC[C@@H](O)CC2(O)CC[C@@H]2[C@@H]3CCC3(C)C(C4=CC(=O)OC4)CCC23O)cc1 (stereo not given in full) | 0 | 0.31 | -7 | . | -9 | . | ?
Cc1cccc(-n2c(=S)[nH]c3ccccc3c2=O)n1 | -9 | 0.1 | -4 | -16 | -4 | 2.5* | 0.075
C=CCN1C(=O)/C(=C/c2cc(C)n(-c3cccnc3)c2C)C(=O)NC1=S | -36 | 0.45 | 0 | -2 | -22 | -2.9* | 0.067*
C=CCN1C(=O)/C(=C\c2ccc(N3CCOCC3)o2)C(=O)NC1=S | -5 | -2.1 | -5 | -5 | -199 | -4.7* | 0.052*
CN1CCN(c2cc(N3CCCCCC3)c(F)cc2[N+](=O)[O-])CC1 | -17 | 0.77 | -3 | 17 | -25 | -3.6* | 0.053*
COc1ccc(-c2n(-c3ccccn3)c3ccccc3[n+]2-c2ccccn2)cc1 | 8 | 0.71 | 0 | . | 0 | . | .
O=P(CCl)(Nc1ccccc1)C(Cl)(Cl)Cl (stereo not given) | 2 | 1.3 | -3 | -17 | -26 | 0.4 | .
O=C1N(c2cccc(Cl)c2)C(c2cccnc2)N2CCCN12 (stereo not given) | -6 | 1.2 | 3 | -6 | -4 | -0.068 | .
Cc1ccc(C2N(c3cc(C)on3)C(=O)C3CCCN32)cc1 (stereo not given) | -5 | . | 4 | 8 | -2 | . | .
Cc1ccc2c(c1)C1CN(C)CCC1N2C(=O)c1cccnc1Cl (stereo not given) | 0 | . | 0 | . | -7 | . | .
c1ccc2c(c1)Sc1ccccc1N2CC1CN2CCC1CC2 (stereo not given) | -2 | 0.46 | 2 | . | 2 | . | 0.04*
CN1C(=O)/C(=C\c2ccc(N3CCCCCC3)cc2)C(=O)NC1=S | 1 | 0.92 | -6 | . | 14 | . | .
CC(C(=O)O)N(C(=O)c1ccccc1)c1ccc(F)c(Cl)c1 (stereo not given) | -5 | 0.51 | 8 | 2 | 1 | 0.27 | .
CC1(C)C[C@H]2C=C(C=O)[C@]3(C=O)C[C@]3(C)[C@H]2C1 | 17 | -3 | -7 | 80 | -5 | -9.9* | 0.05*
NC1=Nc2ccccc2Oc2ccccc21 | 3 | . | -5 | -15 | -5 | . | 0.048*
C#CCOc1cc(C2C3=C(COC3=O)Nc3cc4c(cc32)OCO4)ccc1OC (stereo not given) | 3 | 1.1 | -13 | 27 | -2 | 3.5* | 0.086
CN1C(=O)C(=Cc2ccccc2Oc2ccc(Cl)cc2)C(=O)N(C)C1=O | 37 | -1.8 | -4 | -5 | -12 | . | 0.084
CCc1ccc(N2C(=O)NC(=O)C(CCc3ccncc3)(CCc3ccncc3)C2=O)cc1 | -3 | 0.11 | -2 | 15 | -1 | . | .
